Values after ≈ are worked out from the molar mass of the structure shown. Active and inactive are the calls of the source. The calls are words filed in the database; no cut-off is given here.
How the values were obtained:
[1] = tested on: Echovirus E9; test: Minimum inhibitory concentration of compound in vitro against echovirus-9; format: functional; details: Enterovirus B
In short: (§1)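 Plaque reduction on day-old HeLa (Ohio) monolayers, about 80 pfu/well. Drug was serially diluted twofold from a 10 mg/mL Me2SO stock into an M-199/10% calf serum/agarose overlay, applied in duplicate after virus adsorption. Plaques were counted after 3 days in 2% CO2, following formaldehyde fixation and crystal violet staining. MIC was the concentration producing 50% plaque reduction.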

[2] = tested on: Mus musculus; test: Effect of compound on number of survivors per 30 mice at dose 125 mg/kg; format: functional
In short: (§2)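 ICR Buckberg mice (18–21 g) were infected intracerebrally with polio-2 (MEF strain). Compound was given orally bid at 31–250 mg/kg: 1 h before infection, 2 h after, then twice daily for 13 days. Placebo and nonmedicated groups served as controls, with 30 mice per group. Flaccid paralysis and death were scored and survivors counted when the test ended on day 20.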

[3] = tested on: Mus musculus; test: Effect of compound on number of survivors per 30 mice at dose 250 mg/kg; format: functional; in short: as §2
[4] = tested on: Mus musculus; test: Effect of compound on number of survivors per 30 mice at dose 31 mg/kg; format: functional; in short: as §2
[5] = tested on: Mus musculus; test: Effect of compound on number of survivors per 30 mice at dose 63 mg/kg; format: functional; in short: as §2
[6] = tested on: Mus musculus; test: Effect of compound on number of survivors per 30 mice at nonmed mg/kg; format: functional; in short: as §2
[7] = tested on: Mus musculus; test: Effect of compound on number of survivors per 30 mice at placebo mg/kg; format: functional; in short: as §2
[8] = tested on: Mus musculus; test: Effect of compound on Poliovirus induced paralysis and death in mice when administered orally with 31 mg/kg.; format: functional; details: route oral; in short: as §2
[9] = tested on: Mus musculus; test: Effect of compound on Poliovirus induced paralysis and death in mice when administered orally with dose 125 mg/kg.; format: functional; details: route oral; in short: as §2
[10] = tested on: Mus musculus; test: Effect of compound on Poliovirus induced paralysis and death in mice when administered orally with dose 250 mg/kg.; format: functional; details: route oral; in short: as §2
[11] = tested on: Mus musculus; test: Effect of compound on Poliovirus induced paralysis and death in mice when administered orally with dose 63 mg/kg.; format: functional; details: route oral; in short: as §2
[12] = tested on: Mus musculus; test: Effect of compound on Poliovirus induced paralysis and death in mice when administered orally with nonmed mg/kg.; format: functional; in short: as §2
[13] = tested on: Mus musculus; test: Effect of compound on Poliovirus induced paralysis and death in mice when administered orally with placebo mg/kg.; format: functional; in short: as §2
[14] = tested on: Poliovirus 2; test: In vitro anti-picornavirus activity against Poliovirus type-2.; format: functional; details: Enterovirus C
[15] = tested on: Poliovirus 2; test: Minimum inhibitory concentration of compound in vitro against poliovirus-2; format: functional; details: Enterovirus C
In short: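 Plaque-reduction assay on day-old HeLa (Ohio) monolayers at 90% confluence, infected with polio-2 at ca. 80 pfu/well. Adsorption was at least 1 h at 37 °C in 2% CO2. Cells were then overlaid in duplicate with drug in M-199/calf serum/agarose (Me2SO stock at 10 mg/mL, twofold dilutions) and held 3 days. Plaques were fixed with formaldehyde, stained with crystal violet and counted. MIC is the concentration giving 50% plaque reduction.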

[16] = tested on: Poliovirus 3; test: Minimum inhibitory concentration of compound in vitro against poliovirus-3; format: functional; details: Enterovirus C
[17] = tested on: Enterovirus; test: Effect on plaque production by Human Rhinovirus serotype 13; format: functional
In short: (§3)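 HeLa (Ohio) monolayers (day-old, 90%) were infected at about 80 pfu/well and adsorbed at least 1 h at 33 °C in 2% CO2. After 3 days at 33 °C they were fixed with formaldehyde and stained with crystal violet. MIC was the concentration giving 50% fewer plaques.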

[18] = tested on: Enterovirus; test: Effect on plaque production by Human Rhinovirus serotype 14; format: functional; in short: as §3
[19] = tested on: Enterovirus; test: Effect on plaque production by Human Rhinovirus serotype 16; format: functional; in short: as §3
[20] = tested on: Enterovirus; test: Effect on plaque production by Human Rhinovirus serotype 18; format: functional; in short: as §3
[21] = tested on: Enterovirus; test: Effect on plaque production by Human Rhinovirus serotype 1A (seven most common serotypes); format: functional; in short: as §3
[22] = tested on: Enterovirus; test: Effect on plaque production by Human Rhinovirus serotype 2; format: functional; in short: as §3
[23] = tested on: Enterovirus; test: Effect on plaque production by Human Rhinovirus serotype 21; format: functional; in short: as §3
[24] = tested on: Enterovirus; test: Effect on plaque production by Human Rhinovirus serotype 22; format: functional; in short: as §3
[25] = tested on: Enterovirus; test: Effect on plaque production by Human Rhinovirus serotype 29; format: functional; in short: as §3
[26] = tested on: Enterovirus; test: Effect on plaque production by Human Rhinovirus serotype 29 (seven most common serotypes); format: functional; in short: as §3
[27] = tested on: Enterovirus; test: Effect on plaque production by Human Rhinovirus serotype 3; format: functional; in short: as §3
[28] = tested on: Enterovirus; test: Effect on plaque production by Human Rhinovirus serotype 31 (seven most common serotypes); format: functional; in short: as §3
[29] = tested on: Enterovirus; test: Effect on plaque production by Human Rhinovirus serotype 33; format: functional; in short: as §3
[30] = tested on: Enterovirus; test: Effect on plaque production by Human Rhinovirus serotype 36; format: functional; in short: as §3
[31] = tested on: Enterovirus; test: Effect on plaque production by Human Rhinovirus serotype 39; format: functional; in short: as §3
[32] = tested on: Enterovirus; test: Effect on plaque production by Human Rhinovirus serotype 41; NA=Not active; format: functional, organism-based; in short: as §3
[33] = tested on: Enterovirus; test: Effect on plaque production by Human Rhinovirus serotype 49; format: functional; in short: as §3
[34] = tested on: Enterovirus; test: Effect on plaque production by Human Rhinovirus serotype 5; format: functional; in short: as §3
[35] = tested on: Enterovirus; test: Effect on plaque production by Human Rhinovirus serotype 50; format: functional; in short: as §3
[36] = tested on: Enterovirus; test: Effect on plaque production by Human Rhinovirus serotype 61; format: functional; in short: as §3
[37] = tested on: Enterovirus; test: Effect on plaque production by Human Rhinovirus serotype 72; NA=Not active; format: functional, organism-based; in short: as §3
[38] = tested on: Enterovirus; test: Effect on plaque production by Human Rhinovirus serotype 75; format: functional; in short: as §3
[39] = tested on: Enterovirus; test: Effect on plaque production by Human Rhinovirus serotype 86; format: functional; in short: as §3
[40] = tested on: Enterovirus; test: Effect on plaque production by Human Rhinovirus serotype 89; format: functional; in short: as §3
[41] = tested on: rhinovirus A2; test: Minimum inhibitory concentration of compound in vitro against rhinovirus-2; format: functional, rhinovirus type-2; details: Rhinovirus A; in short: as §3
[42] = Maximum testable level of compound was evaluated; format: functional
In short: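 In the HeLa (Ohio) plaque-overlay system, Me2SO-solubilized compound was twofold serially diluted into the agarose overlay. Uninfected cell controls were run alongside and cells were stained with crystal violet after 3 days. The maximum testable level was taken as the concentration below which no cytotoxic effects were seen.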

[43] = tested on: Enterovirus; test: Effect on plaque production by Human Rhinovirus serotype 1B (seven most common serotypes); format: functional; in short: as §3
[44] = tested on: Echovirus E11; test: Minimum inhibitory concentration of compound in vitro against echovirus-11; format: functional; details: Enterovirus B; in short: as §1
[45] = tested on: rhinovirus A2; test: In vitro anti-picornavirus activity against Rhinovirus type-2.; format: functional; details: Rhinovirus A
In short: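 HeLa (Ohio) monolayers (day-old, 90%) were infected at about 80 pfu/well and adsorbed at least 1 h at 33 °C in 2% CO2. After 3 days at 33 °C they were fixed with formaldehyde and stained with crystal violet.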

[46] = tested on: Enterovirus; test: Effect on plaque production by Human Rhinovirus serotype 15 (seven most common serotypes); format: functional; in short: as §3
[47] = tested on: Enterovirus; test: Effect on plaque production by Human Rhinovirus serotype 4 (seven most common serotypes); NA=Not active; format: functional, organism-based; in short: as §3

## COc1ccc(OCCCCCCCc2cc(C)no2)c(Cl)c1
[1]
  MIC: 0.15 µg/mL (≈ 0.444 µM)
[2]
  Survivors: 22
[3]
  Survivors: 28
[4]
  Survivors: 16
[5]
  Survivors: 20
[6]
  Survivors: 7
[7]
  Survivors: 7
[8]
  survival at 31 mg/kg: 53%
[9]
  survival at 125 mg/kg: 73%
[10]
  survival at 250 mg/kg: 93%
[11]
  survival at 63 mg/kg: 67%
[12]
  Survival: 22%
[13]
  Survival: 22%
[14]
  MIC: 0.05 µg/mL (≈ 0.148 µM)
[15]
  MIC: 0.05 µg/mL (≈ 0.148 µM)
[16]
  MIC: 0.08 µg/mL (≈ 0.237 µM)
[17]
  MIC: 1.9 µg/mL (≈ 5.62 µM)
[18]
  MIC: 1.35 µg/mL (≈ 4 µM)
[19]
  MIC: 0.04 µg/mL (≈ 0.118 µM)
[20]
  MIC: 1.5 µg/mL (≈ 4.44 µM)
[21]
  MIC: 0.29 µg/mL (≈ 0.858 µM)
[22]
  MIC: 0.04 µg/mL (≈ 0.118 µM)
[23]
  MIC: 0.01 µg/mL (≈ 0.0296 µM)
[24]
  MIC: 0.1 µg/mL (≈ 0.296 µM)
[25]
  MIC: 3.1 µg/mL (≈ 9.18 µM)
[26]
  MIC: 0.33 µg/mL (≈ 0.977 µM)
[27]
  MIC: 0.5 µg/mL (≈ 1.48 µM)
[28]
  MIC: 0.53 µg/mL (≈ 1.57 µM)
[29]
  MIC: 0.05 µg/mL (≈ 0.148 µM)
[30]
  MIC: 0.04 µg/mL (≈ 0.118 µM)
[31]
  MIC: 0.07 µg/mL (≈ 0.207 µM)
[32]
  MIC: inactive
[33]
  MIC: 0.26 µg/mL (≈ 0.77 µM)
[34]
  MIC: 5.8 µg/mL (≈ 17.2 µM)
[35]
  MIC: 0.13 µg/mL (≈ 0.385 µM)
[36]
  MIC: 0.09 µg/mL (≈ 0.266 µM)
[37]
  MIC: inactive
[38]
  MIC: 4.1 µg/mL (≈ 12.1 µM)
[39]
  MIC: 0.25 µg/mL (≈ 0.74 µM)
[40]
  MIC: 0.03 µg/mL (≈ 0.0888 µM)
[41]
  MIC: 0.04 µg/mL (≈ 0.118 µM)
[42]
  MTL: 12.5 µg/mL
[43]
  MIC: 0.37 µg/mL (≈ 1.1 µM)
[44]
  MIC: 0.04 µg/mL (≈ 0.118 µM)
[45]
  MIC: 0.04 µg/mL (≈ 0.118 µM)
[46]
  MIC: 0.44 µg/mL (≈ 1.3 µM)
[47]
  MIC: inactive

Reference: ChEMBL document CHEMBL1123011, “Isoxazoles with antipicornavirus activity” (1985)
